Measured values of several laboratories.
Lines come from different studies, so protocols differ.

Compound	target or system	test	test system	setting	endpoint	result
CO[C@H]1C[C@H](O[C@@H]2/C(C)=C/C[C@@H]3C[C@@H](C[C@]4(CC[C@H](C)[C@@H](C5CCCCC5)O4)O3)OC(=O)[C@@H]3C=C(C)/C(=N/O)[C@H]4OC/C(=C\C=C\[C@@H]2C)[C@]43O)O[C@@H](C)[C@@H]1O	Plasmodium falciparum	parasite growth	K1	drug-resistant strain, blood stage	IC50	311 nM
CC(C)C[C@H](NC(=O)[C@H](CC(C)C)NC(=O)[C@H](CCCCN)NC(=O)[C@H](CCCCN)NC(=O)[C@H](CC(C)C)NC(=O)[C@H](CCC(=O)O)NC(=O)[C@H](CCCCN)NC(=O)[C@H](CCCCN)NC(=O)[C@H](CC(C)C)NC(=O)[C@H](CC(C)C)NC(=O)[C@H](CCCCN)NC(=O)[C@H](CCCCN)NC(=O)[C@H](CC(C)C)NC(=O)[C@@H](N)CC(C)C)C(N)=O	HCCC9810	cell growth or viability, CCK-8			IC50	24600 nM
N=C(CC(O)c1cc2c(F)cc(F)cc2c2cc(C(F)(F)F)ccc12)NCc1ccc(F)cc1 (stereo not drawn)	Plasmodium falciparum	parasite growth, ELISA	3D7	72 h, blood stage	IC50	1110 nM
N.N.[Cl][Pt][Cl]	RS4-11	cell growth or viability, ATP luminescence		72 h	IC50	610 nM
N=C(CC(O)c1cc2c(F)cc(F)cc2c2cc(C(F)(F)F)ccc12)NC1CC(F)(F)C1 (stereo not drawn)	Plasmodium falciparum	parasite growth, ELISA	3D7	72 h, blood stage	IC50	80.2 nM
CC(C)C[C@H](NC(=O)[C@H](CCC(=O)O)NC(=O)[C@H](CCCCN)NC(=O)[C@H](CCCCN)NC(=O)[C@H](CC(C)C)NC(=O)[C@H](CC(C)C)NC(=O)[C@H](CCCCN)NC(=O)[C@H](CCCCN)NC(=O)[C@H](CC(C)C)NC(=O)[C@H](CC(C)C)NC(=O)[C@H](CCCCN)NC(=O)[C@H](CCCCN)NC(=O)[C@H](CC(C)C)NC(=O)[C@@H](N)CC(C)C)C(N)=O	HCCC9810	cell growth or viability, CCK-8			IC50	10200 nM
Cc1cccc(F)c1NC(=N)CC(O)c1cc2c(F)cc(F)cc2c2cc(C(F)(F)F)ccc12 (stereo not drawn)	Plasmodium falciparum	parasite growth, ELISA	3D7	72 h, blood stage	IC50	13.2 nM
C[C@@H]1CC[C@H]2[C@@H](C)C(=O)O[C@@H]3O[C@@]4(C)CC[C@@H]1[C@]32OO4	Plasmodium falciparum	parasite growth	DD2	drug-resistant strain, blood stage	IC50	8.9 nM
CC(C)C[C@H](NC(=O)[C@H](CC(C)C)NC(=O)[C@H](CCCCN)NC(=O)[C@H](CCCCN)NC(=O)[C@H](CCC(=O)O)NC(=O)[C@H](CC(C)C)NC(=O)[C@H](CCCCN)NC(=O)[C@H](CCCCN)NC(=O)[C@H](CC(C)C)NC(=O)[C@H](CC(C)C)NC(=O)[C@H](CCCCN)NC(=O)[C@H](CCCCN)NC(=O)[C@H](CC(C)C)NC(=O)[C@@H](N)CC(C)C)C(N)=O	HCCC9810	cell growth or viability, CCK-8			IC50	8320 nM
COc1ccc2cc1Oc1ccc(cc1)C[C@H]1c3c(cc4c(c3Oc3cc5c(cc3OC)CCN(C)[C@@H]5C2)OCO4)CCN1C	Plasmodium falciparum	parasite growth	K1	drug-resistant strain, blood stage	IC50	91.4 nM
N=C(CC(O)c1cc2c(F)cc(F)cc2c2cc(C(F)(F)F)ccc12)Nc1ccccc1I (stereo not drawn)	Plasmodium falciparum	parasite growth, ELISA	3D7	72 h, blood stage	IC50	10.9 nM
Cc1ccc(N(CC2=NCCN2)c2cccc(O)c2)cc1	Plasmodium falciparum	parasite growth	K1	drug-resistant strain, blood stage	IC50	189000 nM
CC(C)C[C@H](NC(=O)[C@H](CC(C)C)NC(=O)[C@H](CCCCN)NC(=O)[C@H](CCCCN)NC(=O)[C@H](CC(C)C)NC(=O)[C@H](CC(C)C)NC(=O)[C@H](CCCCN)NC(=O)[C@H](CCCCN)NC(=O)[C@H](CC(C)C)NC(=O)[C@H](CCC(=O)O)NC(=O)[C@H](CCCCN)NC(=O)[C@H](CCCCN)NC(=O)[C@H](CC(C)C)NC(=O)[C@@H](N)CC(C)C)C(N)=O	HCCC9810	cell growth or viability, CCK-8			IC50	9400 nM
CCN1CCN(Cc2ccc(Nc3nc4ccc(Oc5ccnc(NC(=O)C6CCN(C)CC6)c5)cc4n3C)cc2C(F)(F)F)CC1	Plasmodium falciparum	parasite growth, SYBR Green	3D7	blood stage	EC50	210 nM
CCN(CC)CCOc1ccc2c(c1)C(=O)c1cc(OCCN(CC)CC)ccc1-2	Plasmodium falciparum	parasite growth	K1	drug-resistant strain, blood stage	IC50	500 nM
